{"source": "ChEMBL document CHEMBL4715807", "about": "“Development of Small Molecules with a Noncanonical Binding Mode to HIV-1 Trans Activation Response (TAR) RNA” (J Med Chem, 2016)", "key": {"[1]": {"assay": "Binding affinity to HIV1 25-2AP TAR by 2-AP based fluorescence assay", "set-up": "species or system Human immunodeficiency virus 1", "conditions": "read-out: Kd(app)", "method_in_brief": "(§1)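 2-AP-labelled TAR hairpin (U23 or U25 replaced) annealed at 95 °C 3 min, cooled ≥30 min, used at 1 μM in PBS pH 7.4 with compound added from DMSO, 30 min at room temperature with rocking. Fluorescence read at ex 310/em 365 nm, compound fluorescence subtracted, normalized to free RNA. Apparent Kd from nonlinear fit; highest concentration 400 μM; triplicates, ± SD.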"}, "[2]": {"assay": "Binding affinity to HIV1 23-2AP TAR by 2-AP based fluorescence assay", "set-up": "species or system Human immunodeficiency virus 1", "conditions": "read-out: Kd(app)", "method_in_brief": "as §1"}, "[3]": {"assay": "Binding affinity to HIV1 TAR by FRET based Tat/TAR displacement assay", "set-up": "species or system Human immunodeficiency virus 1", "method_in_brief": "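Unlabeled TAR (100 nM) with 16-mer Tat peptide (N-terminal FAM, C-terminal TAMRA; 12 nM) in 50 mM Tris pH 7.4, 20 mM KCl, 0.01% Triton X-100, 5% DMSO; compound added and incubated 30 min at room temperature with rocking. Read at ex 485/em 590 nm. Controls: complex alone for 0% inhibition, peptide alone for 100%.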"}, "[4]": {"system": "Human immunodeficiency virus 1", "assay": "Binding affinity to HIV-1 TAR RNA 5'-UTR assessed as induction of chemical reactivity by SHAPE analysis", "method_in_brief": "(§2)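 RNA (5 pmol) heated to 90 °C 3 min, slowly cooled to 4 °C, in 50 mM Tris-HCl pH 8.0, 100 mM NaCl, 5 mM MgCl2, then 37 °C for 15 min. Ligand added to final 5 or 0.5 μM, 10 min at room temperature. 1M7 at final 3.5 mM (DMSO alone for control), 37 °C 5 min. Primer extension with SuperScript III, capillary electrophoresis; control peak areas subtracted.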"}, "[5]": {"system": "Human immunodeficiency virus 1", "assay": "Effect on global topology of HIV-1 RNA 5'-UTR by SHAPE analysis", "method_in_brief": "as §2"}, "[6]": {"system": "Human immunodeficiency virus 1", "assay": "Binding affinity to HIV-1 TAR RNA 5'-UTR assessed as 1M7 reactivity reduction throughout TAR with residues U13-14, C19, and G32 by SHAPE analysis", "method_in_brief": "as §2"}, "[7]": {"system": "Human immunodeficiency virus 1", "assay": "Binding affinity to HIV1 TAR assessed as induction of chemical shift perturbations of TAR residues by NMR analysis", "method_in_brief": "(§3)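 NMR buffer: 20 mM d19-Bis-Tris pH 6.5, 10 mM NaCl, DSA reference, in D2O or 95% H2O/5% D2O. Ligand stocks 10 mM in d6-DMSO; free-ligand samples […], final DMSO 15%. RNA heated 90 °C 4 min, snap-cooled at −20 °C. 1D 1H with excitation sculpting; ligand line broadening with 10 μM TAR; TOCSY shift perturbations.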"}, "[8]": {"system": "Human immunodeficiency virus 1", "assay": "Binding affinity to HIV1 TAR by NMR analysis", "method_in_brief": "as §3"}, "[9]": {"system": "Human immunodeficiency virus 1", "assay": "Binding affinity to HIV-1 TAR RNA 5'-UTR assessed as decrease in 1M7 reactivity for residue U25 within TAR bulge and U31, G33 and A35 within apical loop by SHAPE analysis", "method_in_brief": "as §2"}, "[10]": {"system": "Human immunodeficiency virus 1", "assay": "Binding affinity to HIV1 TAR by TOCSY NMR analysis", "method_in_brief": "as §3"}}, "note": "Calls of active or inactive are those of the source. No cut-off for these calls is given here.", "data": [{"smiles": "Cc1ccc2c(N)c(C(=O)Nc3cccnc3)sc2n1", "values": [{"measurement": "Kd", "setting": "[1]", "value": 68, "unit": "µM"}, {"measurement": "Kd", "setting": "[2]", "value": 89.5, "unit": "µM"}, {"measurement": "IC50", "setting": "[3]", "value": "> 400", "unit": "µM"}]}, {"smiles": "Cc1ccc2cc(C(=O)Nc3cccc(C(F)(F)F)c3)sc2n1", "values": [{"measurement": "Kd", "setting": "[1]", "value": "> 400", "unit": "µM"}, {"measurement": "Kd", "setting": "[2]", "value": "> 400", "unit": "µM"}, {"measurement": "IC50", "setting": "[3]", "value": "> 400", "unit": "µM"}]}, {"smiles": "Cc1ccc2c(N)c(C(=O)Nc3ccccn3)sc2n1", "values": [{"measurement": "Kd", "setting": "[1]", "value": 50.3, "unit": "µM"}, {"measurement": "Kd", "setting": "[2]", "value": 64.3, "unit": "µM"}, {"measurement": "IC50", "setting": "[3]", "value": "> 400", "unit": "µM"}]}, {"smiles": "Cc1ccc2c(N)c(C(=O)Nc3cccc(C(F)(F)F)c3)sc2n1", "values": [{"measurement": "Kd", "setting": "[1]", "value": 47.7, "unit": "µM"}, {"measurement": "Kd", "setting": "[2]", "value": 54.1, "unit": "µM"}, {"measurement": "IC50", "setting": "[3]", "value": "> 400", "unit": "µM"}]}, {"smiles": "Cc1ccc2c(N)c(C(=O)Nc3ccccc3C(F)(F)F)sc2n1", "values": [{"measurement": "Kd", "setting": "[1]", "value": 90.1, "unit": "µM"}, {"measurement": "Kd", "setting": "[2]", "value": "> 400", "unit": "µM"}, {"measurement": "IC50", "setting": "[3]", "value": 90.4, "unit": "µM"}]}, {"smiles": "Cc1ccc2c(N)c(-c3nnc(-c4cccc(Cl)c4)o3)sc2n1", "values": [{"measurement": "Kd", "setting": "[1]", "value": 42.5, "unit": "µM"}, {"measurement": "Kd", "setting": "[2]", "value": 45.6, "unit": "µM"}, {"measurement": "IC50", "setting": "[3]", "value": "> 400", "unit": "µM"}]}, {"smiles": "Cc1ccc2c(N)c(-c3nnc(-c4cccc(C(F)(F)F)c4)o3)sc2n1", "values": [{"measurement": "Activity", "setting": "[4]", "value": "Active"}, {"measurement": "Activity", "setting": "[5]", "value": "inactive"}, {"measurement": "Kd", "setting": "[1]", "value": 49.1, "unit": "µM"}, {"measurement": "Activity", "setting": "[6]", "value": "Active"}, {"measurement": "Kd", "setting": "[2]", "value": 75, "unit": "µM"}, {"measurement": "IC50", "setting": "[3]", "value": 40.1, "unit": "µM"}]}, {"smiles": "Cc1ccc2c(n1)sc1c(=O)n(-c3cccc(C(F)(F)F)c3)c(=O)[nH]c12", "values": [{"measurement": "Kd", "setting": "[1]", "value": "> 400", "unit": "µM"}, {"measurement": "Kd", "setting": "[2]", "value": "> 400", "unit": "µM"}, {"measurement": "IC50", "setting": "[3]", "value": "> 400", "unit": "µM"}]}, {"smiles": "Cc1cnc2sc(C(=O)Nc3cccc(C(F)(F)F)c3)c(N)c2c1", "values": [{"measurement": "Kd", "setting": "[1]", "value": 48.5, "unit": "µM"}, {"measurement": "Kd", "setting": "[2]", "value": 55.4, "unit": "µM"}, {"measurement": "IC50", "setting": "[3]", "value": "> 400", "unit": "µM"}]}, {"smiles": "Cc1ccnc2sc(C(=O)Nc3cccc(C(F)(F)F)c3)c(N)c12", "values": [{"measurement": "Kd", "setting": "[1]", "value": 66.5, "unit": "µM"}, {"measurement": "Kd", "setting": "[2]", "value": 94.1, "unit": "µM"}, {"measurement": "IC50", "setting": "[3]", "value": "> 400", "unit": "µM"}]}, {"smiles": "Cc1ccc2c(N)c(-c3nnc(-c4ccccc4)o3)sc2n1", "values": [{"measurement": "Kd", "setting": "[1]", "value": 44.6, "unit": "µM"}, {"measurement": "Kd", "setting": "[2]", "value": 56.9, "unit": "µM"}, {"measurement": "IC50", "setting": "[3]", "value": "> 300", "unit": "µM"}]}, {"smiles": "Cc1ccc2c(N)c(C(=O)Nc3ccncc3)sc2n1", "values": [{"measurement": "Activity", "setting": "[7]", "value": "Dose-dependent effect"}, {"measurement": "Activity", "setting": "[4]", "value": "Active"}, {"measurement": "Activity", "setting": "[5]", "value": "inactive"}, {"measurement": "Kd", "setting": "[1]", "value": 40, "unit": "µM"}, {"measurement": "Activity", "setting": "[8]", "value": "Active"}, {"measurement": "Activity", "setting": "[9]", "value": "Active"}, {"measurement": "Kd", "setting": "[2]", "value": 51.1, "unit": "µM"}, {"measurement": "Activity", "setting": "[10]", "value": "Active"}, {"measurement": "IC50", "setting": "[3]", "value": "> 400", "unit": "µM"}]}, {"smiles": "Cc1ccc2c(N)c(S(=O)(=O)Nc3cccc(F)c3)sc2n1", "values": [{"measurement": "Kd", "setting": "[1]", "value": "> 400", "unit": "µM"}, {"measurement": "Activity", "setting": "[8]", "value": "inactive"}, {"measurement": "Kd", "setting": "[2]", "value": "> 400", "unit": "µM"}, {"measurement": "IC50", "setting": "[3]", "value": "> 400", "unit": "µM"}]}, {"smiles": "Cc1ccc2c(N)c(S(=O)(=O)Nc3cccc(C(F)(F)F)c3)sc2n1", "values": [{"measurement": "Kd", "setting": "[1]", "value": "> 400", "unit": "µM"}, {"measurement": "Kd", "setting": "[2]", "value": "> 400", "unit": "µM"}, {"measurement": "IC50", "setting": "[3]", "value": "> 400", "unit": "µM"}]}, {"smiles": "CC(C)c1ccc2c(N)c(C(=O)Nc3cccc(C(F)(F)F)c3)sc2n1", "values": [{"measurement": "Kd", "setting": "[1]", "value": 43.3, "unit": "µM"}, {"measurement": "Kd", "setting": "[2]", "value": 107, "unit": "µM"}, {"measurement": "IC50", "setting": "[3]", "value": "> 400", "unit": "µM"}]}, {"smiles": "Cc1ccc2c(N)c(C(=O)Nc3ccc(C(F)(F)F)cc3)sc2n1", "values": [{"measurement": "Kd", "setting": "[1]", "value": 75.3, "unit": "µM"}, {"measurement": "Kd", "setting": "[2]", "value": 84.1, "unit": "µM"}, {"measurement": "IC50", "setting": "[3]", "value": 87, "unit": "µM"}]}, {"smiles": "Cc1ccc2c(N)c(-c3nc(-c4cccc(C(F)(F)F)c4)no3)sc2n1", "values": [{"measurement": "Kd", "setting": "[1]", "value": 47.7, "unit": "µM"}, {"measurement": "Kd", "setting": "[2]", "value": 46, "unit": "µM"}, {"measurement": "IC50", "setting": "[3]", "value": 45.1, "unit": "µM"}]}, {"smiles": "Nc1c(-c2nnc(-c3cccc(C(F)(F)F)c3)o2)sc2ncccc12", "values": [{"measurement": "Kd", "setting": "[1]", "value": 50.2, "unit": "µM"}, {"measurement": "Kd", "setting": "[2]", "value": 44.1, "unit": "µM"}, {"measurement": "IC50", "setting": "[3]", "value": 37.6, "unit": "µM"}]}, {"smiles": "Cc1ccc2c(N)c(C(=O)NCc3cccc(C(F)(F)F)c3)sc2n1", "values": [{"measurement": "Kd", "setting": "[1]", "value": 66.4, "unit": "µM"}, {"measurement": "Kd", "setting": "[2]", "value": 69.4, "unit": "µM"}, {"measurement": "IC50", "setting": "[3]", "value": "> 400", "unit": "µM"}]}]}
